Test system: MS2 coat protein
Assay: apparent Kd, MS2 coat protein; higher = weaker binding; RNA-MaP array; FMN 200 µM where present
Method in brief: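 The apparent Kd is reported as the median of filtered per-cluster binding-curve fits. To get these curves, designs transcribed by stalled E. coli RNA polymerase on Illumina sequencing-chip clusters were titrated with SNAP-549-labelled MS2 coat protein from 0.7 or 1.5 nM, doubling to 3 µM. Titrations were run without and then with constant ligand in 100 mM Tris-HCl pH 7.5, 80 mM KCl, 4 mM MgCl2, BSA, DTT, yeast tRNA and Tween-20, and green signal was normalised to red-channel RNA signal and control-cluster median Fmax.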

[1] = designed as: OFF switch for flavin mononucleotide, no ligand
[2] = ligand present: flavin mononucleotide, designed as: OFF switch for flavin mononucleotide
[3] = designed as: ON switch for flavin mononucleotide, no ligand
[4] = ligand present: flavin mononucleotide, designed as: ON switch for flavin mononucleotide

Row | Sequence | apparent Kd [1] [nM] | apparent Kd [2] [nM] | apparent Kd [3] [nM] | apparent Kd [4] [nM]
1 | UCGGCGCGAGGAUAUACGUUUGCGCGUUUUCGUUUUUGCGUACAUGAGGAUCACCCAUGUAGAAGGCGCGCCGC | 12.8 | 18 | – | –
2 | GAGGAGCAAGGAUAUACGAGGAUAUGGUAGUUUGUAGAGUGACAUGAGGAUCACCCAUGUAGAAGGUGCGAGGG | 64.2 | 52.9 | – | –
3 | CUCUUGGCAGGAUAUGCUCUUUUAGACAUGAGGAUCACCCAUGUGCUCAUUCCUUCUUUUGCAGAAGGGCCUUAAC | 73 | 54.7 | – | –
4 | UACCUGAGGCAAAGCUUUAGGUAUACAUGAGGAUCACCCAUGUAGGAUAUGGUAGGCUUUGCUUACCAGAAGGACAUGUUAAUA | 17.3 | 56.3 | – | –
5 | GUGGUCAGACAUGAGGAUCACCCAUGUGGAAUAAAUAACAGACAGGAUAUGUAAUAUAGGAUAUAACAGAAGGGUCGAUUGGUG | – | – | 89 | 77.9
6 | UUACUUCAUGAGAAGGACAUGAGGAUCACCCAUGUAGGAUAUCGUGGGAGACUGGUAUUGAAUCUUCGGAUUCAAUACCAGUCU | – | – | 56.9 | 9.15
7 | GUAUCAUACCAAGGAUAUUUAGGACUUGUAUAGACAUGAGGAUCACCCAUGUGGCGUUAGUCACGGGAGAAGGUGGUAUGAUAC | – | – | 88.4 | 17.5
8 | UUAUUUAUGUAAGGAUAUCGAUUAUAUACACAUCCGACAUGAGGAUCACCCAUGUUUUAUUUUUUCGAGAAGGUACAUUGUCGG | – | – | 76.5 | 74.7
9 | GUGGUCAGACAUGAGGAUCACCCAUGUGGAAUAAAUAAGGAAUAGGAUAUCGAAUAUAGGAUAUACGAGAAGGGUUGGUUGGUG | – | – | 121 | 131
10 | CCGGAAAUACAGGAUAUAGGAGUCAAUAGACUCCUAGAAGGGUAUACAUGAGGAUCACCCAUGUGUCCUACCGG | 35 | 35.6 | – | –
11 | UCUGUUCAAGGAUAUGCGUAAUGUGUUACGGCACAAGGUCUACAUGAGGAUCACCCAUGUAGAAGGUGAUCAGA | 20.8 | 22.4 | – | –
12 | AAACACGGACAUGAGGAUCACCCAUGUGGCGAAAGCCUUGGGAGAAGGCCGAUUGCAAAGCAAUCGGAGGAUAUUCGUACCGUG | – | – | 237 | 13.8
13 | GAGUAGAAGUUAGGAUAUUGGAUAGGGACGGAAUAAGAAGGAGCAAGACAUGAGGAUCACCCAUGUGUAGAAGAAGAGAUCCUC | 448 | 168 | – | –
14 | UUAACAUGAGGAUCACCCAUGUAAAGAACGGUUAAUUAAAGUGAGGAUAUACAAAAUUUUAUAUUGUAGAAGGCACUGGGUACA | – | – | – | 22.9
15 | UAUGGUAAAGUCAGGAUAUACGUACGUCGUUCUAGGUAGAAGGGACAUGAGGAUCACCCAUGUAUGGUAGUGUU | 90 | 88.9 | – | –
16 | GGAUAGGACAGAGGAUAUACGUGCUAGAGAUACUAGCAAGAUUUCCUCACAUGAGGAUCACCCAUGUAGAAGGCUGUCCUAUCG | 13.2 | 348 | – | –
17 | CUCAUGUAAGGAUAUCAGUAGUAAAAAAAUAAAAUUACUACUGAGAAGGUACAUGAGGAUCACCCAUGUCCUGG | 33.3 | 17.9 | – | –
18 | GGACGUCAGAUUAACAUGAGGAUCACCCAUGUCUUUUGACAUGAGGAUAUGCAACCUAAUUGGUUGCAGAAGGCAUGGACGUCC | – | – | 917 | 85.2
19 | UUGCCUCAGAACAUGAGGAUCACCCAUGUGCUGCGGGCAACGUAGGAUAUGAUGGUGCAACACCAUCAGAAGGAUGAUGGUACC | – | – | 5.62 | 5.45
20 | AUUUAAAUGUCAGGAUAUGUUAGUUUAUACAUAGUAGAAGGGAUAAUUAUACUCAUGUACAUGAGGAUCACCCAUGUUAAAUAA | – | – | 206 | 107
21 | AAUAGGCGAGGAUAUACAUGAGGAUCACCCAUGUAAGUAAGCCUGGCUGAAACUGAAUGUAGAAGGCGCAAUAA | 17.6 | 58.5 | – | –
22 | UAUGUUGUUGUGAGGAUAUACUUAGUUUGACCGUAGUAGAAGGCACAUGAGGAUCACCCAUGUAGAUGCUUGGU | 5.75 | 10.8 | – | –
23 | UUUAUGUAAGAGAAGGAGGACUUCAUGAGGAUCACCCAUGUGUUAGUACUUAGGAUAUUUGACAACAUGAGGAUCACCCAUGUC | – | – | 59.9 | 58.4
24 | AGCUACGUUUCGUAGCAGUGUCAUCGAGAAGGCCUCAUAACAUGAGGAUCACCCAUGUUAGCAUGGGAGGAUAUCGAUGAUACA | – | – | 58.8 | 24.2
25 | UUUUUACUUGUAGGAUAUGGAGACAUGAGGAUCACCCAUGUAUGAUAAGCUAAAUUAUGCUGUGGCCAGAAGGAUAUUAUUCUU | – | – | 48.2 | 53.7
26 | GGAUCCGCUUCCGCCACAUGAGGAUCACCCAUGUGUAUGAACAGAAGGGCGACCUCAAAGAGGGCGCAGGAUAUGUACUCGUAC | – | – | 78.3 | 48.6
27 | CAUCAAAGAAUACCAGGGCAUUAAUGAGAAGGCCAACCACAUGAGGAUCACCCAUGUACGGGAGUGGAGGAUAUCAGUGGGCCG | – | – | 52.5 | 6.43
28 | GUUUGGGCAGGAUAUACAUGAGGAUCACCCAUGUGUUUUUUGUGUGUUUUGUUAUCGUGUAGAAGGGUUCGGGC | 68.5 | 147 | – | –

Row | Sequence | apparent Kd [1] [nM] | apparent Kd [2] [nM] | apparent Kd [3] [nM] | apparent Kd [4] [nM]
29 | CCUUUCGGUGUCAGGAUAUACUGCGCCUGGCGCAAGUAGAAGGGACAUGAGGAUCACCCAUGUAGCGGGACCGA | 73.7 | 81.9 | – | –
30 | GGACGUCAGAUUAACAUGAGGAUCACCCAUGUCUUUUGACAUGAGGAUAUGCAACGUAAUUCGUUGCAGAAGGCAUGGACGUCC | – | – | 1010 | 89.8
31 | GUAUCACGAGGAUAUACAUGAGGAUCACCCAUGUAGAAGCCAUGUGGUGCUCAAGUAUGUAGAAGGCGUGCUCC | – | 33.3 | – | –
32 | AAUAGUGGCGUAGGAUAUCUGCGUACAUGAGGAUCACCCAUGUCUCCCAACUGCUGAGCUGGGACAGAGAAGGGCGACCGCAUA | – | – | 225 | 85.4
33 | GGUGCGUUUGUGAGGAUAUGCUGGUCCUUGGAUCAGCAGAAGGCACAUGAGGAUCACCCAUGUGGUGUCGGUCC | 416 | 37.6 | – | –
34 | CGCUAGUCAGGAUAUACGAACAUGUCAAAAGACGUGAAGGGACAUGAGGAUCACCCAUGUAGAAGGGACUAGCG | 36.8 | 206 | – | –
35 | GUGCACAUUCGAGGAUAUCGGAGAGAGAUCCUUCGAGAAGGCGAUUCAUGAUGUAUUAUCCUGGACAUGAGGAUCACCCAUGUG | – | – | 579 | 288
36 | AUCUCAGGACGAGGAUAUCAAUACAUGAGGAUCACCCAUGUAUGAUUACUGUGAUCCUUCAAGGCUGAGAAGGCGUCCCAAAUG | 12.2 | 27 | – | –
37 | GGGUUCAUGUAAGGAUAUGUAUUGUUAAUCGGAGCAGAAGGUACAUGAGGAUCACCCAUGUCAACCUAGAGCAGGGCUUCUUAA | 23.7 | 45.2 | – | –
38 | CGUAGGAUCCAGAAGGCAUGAACAUGAGGAUCACCCAUGUCAAUAGACAUGAGGAUAUGGAUCCUACGAAAAGUGCGAAAGCAC | – | – | 31.8 | 5.94
39 | ACGCCCUGAGGAUAUCUCAUCCCGCACAUGAGGAUCACCCAUGUUCUCCUCCGGGCUCCGAGAGAAGGCAGGCCCA | 54.7 | 95.2 | – | –
40 | AAGAGACAUCAGAAGGGAGCCCGCACGCGCGGCUCAGGAUAUGAGAUCUUAUGUAGUACGACAUGAGGAUCACCCAUGUCCGCG | – | – | 37.8 | 7.97
41 | GAGGCACAUGAGGAUCACCCAUGUGGGUAUAACAUAGGAUAUCACCAACAAAAUACCCGGUGAGAAGGAUGAUGCC | – | – | 217 | 113
42 | GUAGCAUUGAGAGGAUAUCCAUACCGGAAACGGACAUGAGGAUCACCCAUGUCGCGAAAGCGGUGGGAGAAGGCUCUAUGCUAC | – | – | 4.52 | 4.46
43 | GUUUAGUGAGGAUAUGUGGCUUCGAUCGUGCGCGGUCGGCUACAGAAGGCACAUGAGGAUCACCCAUGUUCCUC | 37.1 | 506 | – | –
44 | AGUAGAUCAGGAUAUACAUGAAAGAUCAAAAUGUCCAAUCUACAUGAGGAUCACCCAUGUAGAAGGGAUCUACA | 17.1 | 23 | – | –
45 | UAAUAAUUAAGAGGAUAUAUACAACAUGAGGAUCACCCAUGUACCCAUGUAGUAGAAGGCUUAUUUUUAUUUAAUAAUAUAAUU | – | – | 122 | 40.1
46 | GUCUUAUUACAGAAGGUGUUUUACAUGAGGAUCACCCAUGUUUUAAUGUUUAAAUUUGAUAUUUACAAGGAUAUGUACUAAUCU | – | – | 27.7 | 19.4
47 | UAAAAGACUAGCAAAUAAGUUCCACAUGAGGAUCACCCAUGUCAGGAUAUGAGCAGCAAAGCUGCUCAGAAGGGAUAGCUAGUC | 6.45 | 6.39 | – | –
48 | UUGGACGUCGUAGGGUAUGUAGGAUAUUCCUACAUGAGGAUCACCCAUGUUGACAUGGAAGAAGGACAGAAGGACGAUGUCCAU | – | – | 106 | 4.37
49 | CAAUAUAACACAGGAUAUGUCUCGUUUACAUGAGGAUCACCCAUGUCCGAAACAGAAGGGUGACCCGAUAUAGGACGUUGGGUG | – | – | 56.3 | 18
50 | CGCUAGCGAAUAGUAAUAAAAGUACAGGAUAUGUUACAUGAGGAUCACCCAUGUAUUGGGUAAGAACAGAAGGGUACGCUAGCG | 136 | 97.8 | – | –
51 | UGUCAUAAAUAGAAGGGUAGUUGGGUUUUACAUGAGGAUCACCCAUGUAUUAUAGGAUAUGUGUAAAGUUAUUAUUAAAGUAAA | 39.2 | 34.5 | – | –
52 | GGGAUGCUAGGAUAUACAUCGGGCUCCAGGAUGUUCCGGGAACAUGAGGAUCACCCAUGUAGAAGGAGCUAAAG | 67.9 | 53.5 | – | –
53 | UGUAUUAAUGGAGGAUAUCGAUAUCAAACAUGAGGAUCACCCAUGUUGAGGAUCACCCAUGUCCAUGAGAAGGCCGGCGUACUU | – | – | 34.4 | 32.8
54 | AAACGCCAACAUGAGGAUCACCCAUGUUCUAGUUUAGGGUCGCAGGAUAUGACUUCGAAGCUUAGUCAGAAGGGUGAGUCCACA | – | – | 13.7 | 11.2
55 | UUACCUCAUAUGGUUACAUGAGGAUCACCCAUGUGAAUAGCACAGGAUAUCACGAGGGCCACGUGUGAGAAGGGUGAUGUGAGG | – | – | 438 | 167
